From PMC4012894 (Journal of the American Chemical Society, 2014) come the findings set out here.

The test system of one assay is PikCD50N/H238A-RhFRED. Nature of the assay: Total turnover number. Type of assay: biochemical. The settings on record: PikCD50N/H238A-RhFRED double mutant. A digest of the protocol:
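Double mutant made by adding H238A to the PikCD50N-RhFRED fusion, to probe the H238 H-bond to the anchoring-group carbonyl. TTN is expressed relative to moles of enzyme.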

The target in assay [1] is T1, PikCD50N-RhFRED (Streptomyces venezuelae, UniProt O87605, D50N).
T1 sequence (O87605 1-416 D50N): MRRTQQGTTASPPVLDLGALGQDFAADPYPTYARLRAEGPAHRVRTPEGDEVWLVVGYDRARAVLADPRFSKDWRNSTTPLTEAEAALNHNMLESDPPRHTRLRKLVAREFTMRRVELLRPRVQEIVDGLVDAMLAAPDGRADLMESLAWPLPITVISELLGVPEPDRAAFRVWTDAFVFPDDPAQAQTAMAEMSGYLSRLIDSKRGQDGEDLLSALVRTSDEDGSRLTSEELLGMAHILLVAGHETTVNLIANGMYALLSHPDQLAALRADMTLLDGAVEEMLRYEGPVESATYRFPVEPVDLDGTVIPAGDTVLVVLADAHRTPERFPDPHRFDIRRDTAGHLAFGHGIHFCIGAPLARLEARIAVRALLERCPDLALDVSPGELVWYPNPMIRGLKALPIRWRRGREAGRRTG
T1 sequence (Q8KU27 445-773 partner): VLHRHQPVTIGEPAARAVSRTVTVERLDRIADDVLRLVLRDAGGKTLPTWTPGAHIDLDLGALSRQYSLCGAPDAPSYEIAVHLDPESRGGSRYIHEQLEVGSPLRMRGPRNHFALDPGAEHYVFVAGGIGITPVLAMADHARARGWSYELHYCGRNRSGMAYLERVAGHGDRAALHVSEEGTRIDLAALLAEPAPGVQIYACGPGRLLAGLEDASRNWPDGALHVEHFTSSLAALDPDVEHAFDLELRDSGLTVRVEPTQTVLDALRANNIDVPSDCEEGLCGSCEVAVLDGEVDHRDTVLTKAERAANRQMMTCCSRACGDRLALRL
Put plainly: Spectroscopic equilibrium substrate binding assay, PikCD50N-RhFRED.

The target of another assay is T2, PikCD50NH238A (Streptomyces venezuelae, UniProt O87605, D50N/H238A).
T2 sequence (O87605 1-416 D50N/H238A): T1 sequence (O87605 1-416 D50N)
T2 sequence (Q8KU27 445-773 partner): T1 sequence (Q8KU27 445-773 partner)
Nature of the assay: Spectroscopic equilibrium substrate binding assay, PikCD50NH238A mutant.

For assay [2], the target named is T1, PikCD50N-RhFRED. Put plainly: PikCD50N-RhFRED analytical-scale enzymatic reactions. The settings on record: for preferred site of hydroxylation (regioselectivity in words): PikCD50N-RhFRED; for hydroxylation by PikCD50N-RhFRED (result in words): 0.5 mol % enzyme (5 μM enzyme, 1 mM substrate). Type of assay: biochemical.

The Kd is the equilibrium constant for the complex coming apart. A high value points to a looser complex. `CC[C@H]1OC(=O)[C@H](C)[C@@H](OC(=O)CCN(C)C)[C@@H](C)C[C@@H](C)C(=O)/C=C/[C@H]1C` [8b]: the “TTN D50NH238A” value in the assay on PikCD50N/H238A-RhFRED is 870 ± 38. In addition, the Kd at PikCD50N-RhFRED [1] turned out to be 81 ± 15 µM; at PikCD50NH238A it was 161 ± 25 µM.
As to `CC[C@H]1OC(=O)[C@H](C)[C@@H](OC(=O)[C@H]2CCCN2C)[C@@H](C)C[C@@H](C)C(=O)/C=C/[C@H]1C` [12a], the “TTN D50NH238A” value with PikCD50N/H238A-RhFRED is 542 ± 30. In addition, the dissociation constant Kd is 47 ± 3 µM at PikCD50N-RhFRED [1] and 19 ± 1.3 µM on PikCD50NH238A. Besides, the “preferred site of hydroxylation (regioselectivity in words)” value on PikCD50N-RhFRED [2] is on record as “preferential C-10 hydroxylation”.
For `CC[C@H]1OC(=O)[C@H](C)[C@@H](OC(=O)[C@@H]2CCCN2C)[C@@H](C)C[C@@H](C)C(=O)/C=C/[C@H]1C` [12b], in that order: 538 ± 20, 28 ± 5.4 µM, 21 ± 0.7 µM and “preferential C-10 hydroxylation”.
With `CC[C@H]1OC(=O)[C@H](C)[C@@H](OC(=O)c2ccc(CN(C)C)cc2)[C@@H](C)C[C@@H](C)C(=O)/C=C/[C@H]1C` [16a], the “TTN D50NH238A” value in the assay with PikCD50N/H238A-RhFRED is recorded as 816 ± 33. Moreover, at PikCD50N-RhFRED [2], the “hydroxylation by PikCD50N-RhFRED (result in words)” value is reported as “converted to monohydroxylated products” and the “preferred site of hydroxylation (regioselectivity in words)” value was “highly regioselective allylic hydroxylation at C-10”.
For `CC[C@H]1OC(=O)[C@H](C)[C@@H](OC(=O)c2cccc(CN(C)C)c2)[C@@H](C)C[C@@H](C)C(=O)/C=C/[C@H]1C` [16b], in that order: 922 ± 35, “converted to monohydroxylated products” and “highly regioselective allylic hydroxylation at C-10”.
Consider `CC[C@H]1OC(=O)[C@H](C)[C@@H](OC(=O)CCCN(C)C)[C@@H](C)C[C@@H](C)C(=O)/C=C/[C@H]1C` [compound 10], for which the “TTN D50NH238A” value in the assay with PikCD50N/H238A-RhFRED turned out to be 853 ± 38. Besides, the dissociation constant (Kd) at PikCD50N-RhFRED [1] was 123 ± 14 µM; at PikCD50NH238A, 168 ± 19 µM.
Take `CC[C@H]1OC(=O)[C@H](C)[C@@H](OC(=O)c2ccccc2CN(C)C)[C@@H](C)C[C@@H](C)C(=O)/C=C/[C@H]1C` [compound 14]: the “TTN D50NH238A” value in the assay with PikCD50N/H238A-RhFRED is reported as 491 ± 26. In addition, on PikCD50N-RhFRED [2], the “hydroxylation by PikCD50N-RhFRED (result in words)” value was “converted to monohydroxylated products” and the “preferred site of hydroxylation (regioselectivity in words)” value is recorded as “favor C-12 hydroxylation”.
